These results are taken from ChEMBL document CHEMBL4513216, “Probing the Open Global Health Chemical Diversity Library for Multistage-Active Starting Points for Next-Generation Antimalarials” (ACS Infect Dis, 2020).

The nature of this data set: Toxicity liver stage against HepG2, at 10uM. It is filed as cell-based. The arrangement: test concentration 10 uM, cell line HepG2-A16-CD81EGFP. As to conditions: human, HepG2-A16-CD81EGFP cells; read-out: INHIBITION
Put shortly:
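Uninfected HepG2-A16-CD81EGFP cells, 3 × 10^3 per well, 1536-well, plated on prespotted compound at 10 μM final, parasite-free screening media added to match infected plates; puromycin 10 μM positive, DMSO 0.5% negative; run in parallel with 48 h PbLuc assay at 37 °C, 5% CO2; viability by CellTiter-Glo luminescence, normalized to controls.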
Turning to `CC(C)CNC[C@H]1O[C@H](Cc2cc(-c3ccccn3)on2)CC[C@@H]1O`, the cytotoxicity at 10 µM was -0.238%.

`CC(C)(C)CC(=O)N1CC[C@H]2CC(=O)N(CCc3c[nH]cn3)CC[C@H]2C1`: the cytotoxicity at 10 µM is -3.97%.

Consider `O=C(CNC(=O)N1CCc2c([nH]c3ccc(Cl)cc23)C1)NCCCO`, for which the cytotoxicity at 10 µM is 5.36%.

Regarding `c1cncc(COCC2CN(Cc3ccsc3)Cc3ccnn3C2)c1` (stereo not drawn), the cytotoxicity at 10 µM was -140%.

For the compound `O=C(NCC1CC1)c1cc2c(s1)CCN2C(=O)c1ccc(F)cc1`, the cytotoxicity at 10 µM is 2.55%.

For `CN(Cc1cccnc1)Cc1cn2c(n1)CN(C1CCOCC1)CC2`, the cytotoxicity at 10 µM was 8.94%.

As to `CN(C)CCN1CCOCC2(CCCN(C(=O)c3cccc(O)c3)C2)C1` (stereo not drawn), the cytotoxicity at 10 µM came out at 11.7%.

With `c1ccc(CO[C@H]2CO[C@@]3(CCCN(Cc4ccncc4)C3)C2)nc1`, the cytotoxicity at 10 µM was 1.44%.

On to `Cn1cc(C[C@H]2[C@H](O)CCN2C(=O)C2CCOCC2)cn1`, for which the cytotoxicity at 10 µM amounted to 13%.

Consider `CC(C)NC(=O)C1CCN(c2nc3nc[nH]c(=O)c3s2)CC1`, for which the cytotoxicity at 10 µM was -3.79%.

Consider `Cc1nn(C)c(=O)c2nn(-c3ccc(F)cc3)c(C)c12`, for which the cytotoxicity at 10 µM is -0.839%.

For the compound `CNC(=O)[C@H]1C[C@@H]2CN(C(=O)c3ccco3)C[C@@H]2N1S(C)(=O)=O`, the cytotoxicity at 10 µM is -10.2%.

Regarding `O=C(O)CCCC(=O)Nc1cnn(COc2ccc(F)cc2Cl)c1`, the cytotoxicity at 10 µM was found to be 8.69%.

Consider `c1cnc(-c2nn3c(CN4CCOCC4)nnc3s2)cn1`, for which the cytotoxicity at 10 µM amounted to 7.74%.

As for `NC(=O)c1c[nH]nc1NCc1ccc2c(c1)OCO2`, the cytotoxicity at 10 µM is -2.9%.

Regarding `Cc1cc(C)nc(N2CCC(c3cccc(CCC(=O)O)n3)CC2)n1`, the cytotoxicity at 10 µM is 0.343%.

On to `O=S1(=O)NC(C2CCCN(S(=O)(=O)N3CCCC3)C2)=Nc2ccccc21` (stereo not drawn), for which the cytotoxicity at 10 µM is 2.17%.

As for `COCCN1CCC1c1cc(NC2CCCC2)nc(C)n1` (stereo not drawn), the cytotoxicity at 10 µM turned out to be 0.994%.

As for `Cc1cc(Oc2ccccc2C)nc(C2CCCN2)n1` (stereo not drawn), the cytotoxicity at 10 µM came to 1.22%.

Regarding `CC(=O)N1CCC(c2[nH]ncc2S(C)(=O)=O)CC1`, the cytotoxicity at 10 µM amounted to 0.752%.

As to `CN1CCC(c2cccc(-c3cccc(C(=O)O)c3)n2)CC1`, the cytotoxicity at 10 µM was -6.55%.

Consider `CCOCC(=O)N1C[C@@H](O)[C@H](NC(C)=O)C1`, for which the cytotoxicity at 10 µM is -4.48%.

On to `CC(C)N1CCC(Cc2cc(-c3cc(F)ccc3C(=O)O)ncn2)C1` (stereo not drawn), for which the cytotoxicity at 10 µM came out at 7.49%.

Consider `CNc1cc(CNC(=O)c2ccncc2)nc(-c2ccncc2)n1`, for which the cytotoxicity at 10 µM was -7.16%.

For `NCCCC(=O)N1CCC2(CC1)CN(C(=O)c1ccc(Cl)cc1)CCO2`, the cytotoxicity at 10 µM came to 6.83%.

As to `NC(=O)c1cccc(CS(=O)(=O)CC(O)Cn2cccn2)c1` (stereo not drawn), the cytotoxicity at 10 µM is -2.45%.

On to `O=C(Cn1cnnn1)NC(c1ccccc1)c1ccc2c(c1)CCCO2` (stereo not drawn), for which the cytotoxicity at 10 µM is -1.47%.

`Cc1ccc(C2CSCCN2C(=O)c2ccccn2)cc1` (stereo not drawn): the cytotoxicity at 10 µM came out at 2.04%.

Turning to `CCOc1ccc(NC(=O)c2scnc2CC)cc1CO`, the cytotoxicity at 10 µM is -9.48%.

Regarding `Cc1cc(NC(=O)CN2CCOC(CN(C)C)C2)n(C)n1` (stereo not drawn), the cytotoxicity at 10 µM is 0.894%.

As for `CC1CCC(O)(CSc2nnnn2C)CC1` (stereo not drawn), the cytotoxicity at 10 µM was -8.03%.

As for `CC1CCC(N2CCC(NS(=O)(=O)CCOC(C)C)CC2)CC1` (stereo not drawn), the cytotoxicity at 10 µM was -0.45%.

For the compound `CN(Cc1ncnn1C)C1CCN(c2sccc2C#N)C1=O` (stereo not drawn), the cytotoxicity at 10 µM amounted to 10.2%.

As for `Cc1nnc(NC(=O)NCCN(C(=O)OC(C)(C)C)C2CC2)s1`, the cytotoxicity at 10 µM was determined as 5.53%.

As to `COc1ccc(CN2CC(n3cccn3)C2)cc1F`, the cytotoxicity at 10 µM is -0.483%.

On to `CN(C)S(=O)(=O)c1ccc(=O)n(CC2CCCCO2)c1` (stereo not drawn), for which the cytotoxicity at 10 µM is -8.58%.

With `CCn1cnnc1CNC(=O)N(C)Cc1cccc(Cl)c1Cl`, the cytotoxicity at 10 µM is -16.2%.

As to `Cc1cc(N2CCCC2)c(C#N)c(C)n1`, the cytotoxicity at 10 µM turned out to be 10.4%.

Consider `COCCN1CCC(CNC(=O)c2ccnc(-n3ccnc3)c2)CC1`, for which the cytotoxicity at 10 µM was -1.63%.

For `Cc1ccoc1C(=O)NCCS(=O)(=O)N1CCSCC1`, the cytotoxicity at 10 µM is -2.65%.

For the compound `N#Cc1csc(CNCCOc2ccc(Cl)cn2)c1`, the cytotoxicity at 10 µM is -5.59%.

`CN(C)Cc1ccc(NC(=O)c2nccn3ccnc23)cc1`: the cytotoxicity at 10 µM is -2.6%.

Consider `COCCNS(=O)(=O)c1ccc(Cl)c(C(=O)N(C)Cc2sccc2C)c1`, for which the cytotoxicity at 10 µM was -7.53%.

As to `Oc1cccc(CNC2CCN(CCc3ccncc3)CC2)c1`, the cytotoxicity at 10 µM was -1.56%.

With `O=C(c1cccnc1O)N(Cc1cccs1)CC1CCCO1` (stereo not drawn), the cytotoxicity at 10 µM is -11.5%.

As to `CS(=O)(=O)NCC1CCCN(C(=O)Nc2ccccc2F)C1` (stereo not drawn), the cytotoxicity at 10 µM was -145%.

`CCCN(CC(F)F)C(=O)CCc1c(C)nc2cc(O)nn2c1C`: the cytotoxicity at 10 µM was -147%.

Turning to `COCCS(=O)(=O)NC(C)c1ccccc1Br` (stereo not drawn), the cytotoxicity at 10 µM was determined as 1.02%.

Take `CCN(C(=O)NCc1ncc(C)c(OC)c1C)C(C)c1cccnc1` (stereo not drawn): the cytotoxicity at 10 µM stood at 1.84%.

As to `Cc1cc(S(=O)(=O)Nc2onc(C)c2C)c(C)s1`, the cytotoxicity at 10 µM is -4.96%.

Regarding `CC(=O)NCCNC(=O)NCc1ccc(Br)cc1Cl`, the cytotoxicity at 10 µM came to 5.19%.

Take `CC(c1ccccc1)N1CCC(NC(=O)CCc2ccsc2)CC1` (stereo not drawn): the cytotoxicity at 10 µM turned out to be 0.91%.

Turning to `Cc1n[nH]cc1CNC1(Cc2ccc(Br)cc2)CCCCC1`, the cytotoxicity at 10 µM stood at 14.1%.

As to `CS(=O)(=O)N[C@@H]1CCN(Cc2ccncc2)[C@H]1Cc1cccnc1`, the cytotoxicity at 10 µM was -79.7%.

For the compound `COCCC(=O)N1CCC2(CN(Cc3cccc(F)c3)C2)C1`, the cytotoxicity at 10 µM was -74%.

As for `CNc1ncc(-c2ccc(NC(=O)[C@@H]3CCCCN3)cc2)cn1`, the cytotoxicity at 10 µM was -7.66%.

With `CN1CCN(CC2CC2)C(=O)c2cnc(N3CCC(CO)CC3)nc21`, the cytotoxicity at 10 µM is -3.14%.

Regarding `CC(=O)NC1CCN(c2nc(C)nc3c2c(C)nn3C)C1` (stereo not drawn), the cytotoxicity at 10 µM stood at 8.32%.

With `COCCN1CCC(CN(CC2CCCO2)C(=O)Cc2cccs2)CC1` (stereo not drawn), the cytotoxicity at 10 µM is -0.894%.

As to `Cc1ccccc1C1CCN(CCn2cc(-c3nccs3)nn2)C1` (stereo not drawn), the cytotoxicity at 10 µM is -1.29%.

Regarding `CC(Cc1ccc2c(c1)OCO2)c1cn(CCc2c[nH]cn2)nn1` (stereo not drawn), the cytotoxicity at 10 µM was found to be 8.66%.

Turning to `CN(C)C[C@@H]1CN(C(=O)c2cc(S(N)(=O)=O)ccc2F)C[C@@H]1CO`, the cytotoxicity at 10 µM was 4.83%.

Regarding `CC(C)Cc1ncc2c(n1)CN(c1nccc(NC(C)C)n1)C2`, the cytotoxicity at 10 µM was -10.7%.

Consider `Cc1cc(C)n(CC(C)NCCN2CCc3ccccc32)n1` (stereo not drawn), for which the cytotoxicity at 10 µM is -7.73%.

For the compound `CSc1nccc(NCC2CNCCO2)n1` (stereo not drawn), the cytotoxicity at 10 µM stood at 2.56%.

With `CCc1cc(NCCNC(C)=O)nc(N2CCOCC2)n1`, the cytotoxicity at 10 µM was 2.38%.

On to `O=C(O)c1ccnc(-c2ccnc(N3CCCCCC3)n2)c1`, for which the cytotoxicity at 10 µM was -10%.

`CCN1CC2(CCN(CC3COCCO3)CC2)OC1=O` (stereo not drawn): the cytotoxicity at 10 µM is -4.15%.

As to `O=C1CCCCN1Cc1cccc(OC(F)F)c1`, the cytotoxicity at 10 µM is 3.17%.

Turning to `CC(=O)N1CCCN(c2nccc(-c3cn(C)nc3C)n2)CC1`, the cytotoxicity at 10 µM was determined as 22.3%.

As for `CCOc1ccc(Cl)c(C(=O)N2CCN(CC(C)(C)O)CC2)n1`, the cytotoxicity at 10 µM is -5.72%.

As for `CC(C)c1nn(C)c(N(C)C)c1CNCc1cccc2c1OCO2`, the cytotoxicity at 10 µM is -4.66%.

In the case of `COc1ccnc(N2CCN(CC(O)CN3CCOCC3)CC2)n1` (stereo not drawn), the cytotoxicity at 10 µM was -3.44%.

As for `Cc1nccn1C1CCCN(C(=O)c2ccc3cc[nH]c3c2)C1` (stereo not drawn), the cytotoxicity at 10 µM was -9.69%.

Regarding `CN(Cc1cnccn1)S(=O)(=O)N1CCCC1c1ccco1` (stereo not drawn), the cytotoxicity at 10 µM is -15.6%.

Take `O=C(CCn1cccn1)N1CCSCC1`: the cytotoxicity at 10 µM is -5.92%.

For `COc1cccc(-n2nnc(C(=O)N3CCN(C(C)=O)CC3)c2C)c1`, the cytotoxicity at 10 µM was -13.2%.

Turning to `Cn1ccnc1CN1CCN(CC(O)c2ccccc2)CC1` (stereo not drawn), the cytotoxicity at 10 µM was -11.4%.

Regarding `Cc1cc(C)n(CC2CCCN2CCS(C)(=O)=O)n1` (stereo not drawn), the cytotoxicity at 10 µM is -3.95%.

As to `Cc1nc2ccccc2c(=O)n1CCCC(=O)N1CCNC(=O)CC1`, the cytotoxicity at 10 µM was -11.8%.

For `CCC1CN(CC(=O)N2CCN(C(C)=O)CC2)CCN1CCOC` (stereo not drawn), the cytotoxicity at 10 µM is -7.58%.

`Cc1ncsc1C(=O)NCCSCCCO`: the cytotoxicity at 10 µM is -11.3%.

Regarding `CC(=O)NC1CCCN(C(=O)Nc2cnc3c(cnn3C(C)C)c2)C1` (stereo not drawn), the cytotoxicity at 10 µM is -4.67%.

Turning to `Cc1nc(C2CCCN2CCCNS(C)(=O)=O)no1` (stereo not drawn), the cytotoxicity at 10 µM was -8.6%.

In the case of `CC(C)Oc1ncccc1CNC(=O)C1CCCN(C(=O)C2CC2)C1` (stereo not drawn), the cytotoxicity at 10 µM is -8.57%.

As for `Cc1cnn(CC2CCCN2Cc2nnsc2Cl)c1` (stereo not drawn), the cytotoxicity at 10 µM was -8.72%.

Turning to `O=C(CCc1nccs1)N1CCN(c2ccccc2F)CC1`, the cytotoxicity at 10 µM was -9.42%.

Consider `O=C(N[C@@H]1CN(c2ncccn2)C[C@@H]2CCCO[C@@H]21)c1cccnc1`, for which the cytotoxicity at 10 µM is 11.4%.

Turning to `COCCC(=O)N1CCC2(CCN(Cc3ccc(C)cc3)CC2)C1`, the cytotoxicity at 10 µM is -74.4%.

Turning to `CN(Cc1ccncc1)C1COC2(CCN(Cc3cccs3)CC2)C1` (stereo not drawn), the cytotoxicity at 10 µM is -0.931%.

On to `O=C(c1cscn1)N1C[C@H]2CCCC(OCc3cccnc3)[C@H]2C1` (stereo partly drawn), for which the cytotoxicity at 10 µM was -6.61%.

`O=C(Nc1ccccc1)C1CN(CC2CC2)CC12CCOCC2` (stereo not drawn): the cytotoxicity at 10 µM is -6.36%.

For `Cc1c(F)cccc1S(=O)(=O)NCCN`, the cytotoxicity at 10 µM amounted to 1.99%.

As for `CN(C)S(=O)(=O)N1CCO[C@H]2[C@H](Oc3cccnc3)CC[C@@H]21`, the cytotoxicity at 10 µM worked out at 4.64%.

As to `CC[C@@H]1N(CC2CC2)CCC[C@]12CCC(=O)N2CCOC`, the cytotoxicity at 10 µM was -5.15%.

For `CCn1cc(CN2C[C@@H]3CC[C@H]2CN(C(=O)C2CCC2)C3)cn1`, the cytotoxicity at 10 µM came to 3.5%.

`Cc1nnsc1C(=O)N1C[C@@H]2CC[C@H]1CN(c1cnccn1)C2`: the cytotoxicity at 10 µM was 9.88%.

With `Nc1ncnc2[nH]c(N3CCCCC3)nc12`, the cytotoxicity at 10 µM was -1.43%.
